In brackets after ≈: the same amount, converted by molar mass.
Legend:
[1] = Aqueous solubility of the compound at pH 4.5 incubated for 24 hrs under shaking condition by LC-UV analysis; assay type: physicochemical; conditions: aqueous medium
Outline: (§1)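 The highest concentration tested was 250 μM, so results are capped at that level. Values are reported in µg/ml.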

[2] = Lipophilicity, logP of the compound; assay type: physicochemical; conditions: octanol/water
[3] = Octanol-water partition coefficient, logD of the compound at pH 11 by HPLC analysis; assay type: physicochemical; conditions: read-out: logD
[4] = Octanol-water partition coefficient, logD of the compound at pH 2 by HPLC analysis; assay type: physicochemical
[5] = Permeability of the compound at pH 7.4 by PAMPA assay; assay type: ADME; conditions: read-out: permeability
[6] = Photostability of the compound assessed as compound degradation administered as aqueous solution irradiated with UV and measured after 24 hrs by HPLC analysis
[7] = Metabolic stability in human liver microsomes assessed as hepatic blood flow at 1 uM preincubated with compound followed by NADPH addition by LC-MS/MS analysis; assay type: ADME, Microsome; conditions: read-out: QH
[8] = Aqueous solubility of the compound at pH 2.2 incubated for 24 hrs under shaking condition by LC-UV analysis; assay type: physicochemical; conditions: aqueous medium; outline: as §1
[9] = Aqueous solubility of the compound at pH 6.8 incubated for 24 hrs under shaking condition by LC-UV analysis; assay type: physicochemical; conditions: aqueous medium; outline: as §1
[10] = Stability of the compound at pH 7.4 assessed as half life measured after 24 hrs in presence of GSH by HPLC analysis; assay type: physicochemical; conditions: solution with GSH
Cytochrome P450 2C8 = molecular target: T1, Cytochrome P450 2C8 (Homo sapiens, UniProt P10632); experiment: Inhibition of CYP2C8 in human liver microsomes using amodiaquine as substrate preincubated with compound followed by NADPH addition by LC-MS/MS analysis; assay type: ADME, Microsome
T1 sequence (P10632 whole entry): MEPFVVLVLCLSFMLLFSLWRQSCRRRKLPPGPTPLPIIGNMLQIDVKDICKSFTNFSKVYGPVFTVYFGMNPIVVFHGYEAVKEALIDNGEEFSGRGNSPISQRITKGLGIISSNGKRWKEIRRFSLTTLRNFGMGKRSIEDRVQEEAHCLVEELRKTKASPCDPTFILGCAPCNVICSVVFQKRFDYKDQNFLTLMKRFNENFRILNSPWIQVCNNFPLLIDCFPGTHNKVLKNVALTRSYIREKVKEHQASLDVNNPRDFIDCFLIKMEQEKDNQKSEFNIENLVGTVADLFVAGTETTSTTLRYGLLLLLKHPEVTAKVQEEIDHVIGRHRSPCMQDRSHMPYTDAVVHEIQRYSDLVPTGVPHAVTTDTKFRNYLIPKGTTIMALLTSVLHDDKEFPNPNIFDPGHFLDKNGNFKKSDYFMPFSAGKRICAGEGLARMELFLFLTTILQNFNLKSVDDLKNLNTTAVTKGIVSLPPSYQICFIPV

Cytochrome P450 2C9 = Cytochrome P450 2C9 (Homo sapiens, UniProt P11712); experiment: Inhibition of CYP2C9 in human liver microsomes using diclofenac as substrate preincubated with compound followed by NADPH addition by LC-MS/MS analysis; assay type: ADME, Microsome
Cytochrome P450 3A4 = Cytochrome P450 3A4 (Homo sapiens, UniProt P08684); experiment: Inhibition of CYP3A4 in human liver microsomes using midazolam as substrate preincubated with compound followed by NADPH addition by LC-MS/MS analysis; assay type: ADME, Microsome
Cytochrome P450 2D6 = Cytochrome P450 2D6 (Homo sapiens, UniProt P10635); experiment: Inhibition of CYP2D6 in human liver microsomes using dextromethorphan as substrate preincubated with compound followed by NADPH addition by LC-MS/MS analysis; assay type: ADME, Microsome
Cytochrome P450 2C19 = Cytochrome P450 2C19 (Homo sapiens, UniProt P33261); experiment: Inhibition of CYP2C19 in human liver microsomes using mephenytoin as substrate preincubated with compound followed by NADPH addition by LC-MS/MS analysis; assay type: ADME, Microsome
[11] = Photostability of the compound at pH 8.7 assessed as compound degradation administered as solution irradiated with sun light and measured after 7 days by HPLC analysis; assay type: physicochemical; conditions: time 7 day, read-out: Drug degradation
Outline: (§2)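 Compound in solution was kept for 7 days under "mild" light-stress conditions, with no pH adjustment. The pH listed for each compound is the solution's own intrinsic pH. Result is % degradation of parent.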

[12] = Photostability of the compound assessed as compound degradation administered as solid irradiated with sun light and measured after 7 days by HPLC analysis
[13] = Hydrolytic stability of the compound in aqueous buffer at pH 7.4 assessed as compound decomposition measured after 3 days by HPLC analysis; assay type: physicochemical; conditions: time 3 day, read-out: Drug degradation
Outline: (§3)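 Compound was held for 3 days at 40 °C in 0.1 M HCl in water or in aqueous buffer at pH 7.4. Dissolution was confirmed by eye, and decomposition is reported as % loss of parent.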

[14] = Photostability of the compound at pH 5.3 assessed as compound degradation administered as solution irradiated with sun light and measured after 7 days by HPLC analysis; assay type: physicochemical; conditions: time 7 day, read-out: Drug degradation; outline: as §2
[15] = Hydrolytic stability of the compound in aqueous HCl assessed as compound decomposition measured after 3 days by HPLC analysis; assay type: physicochemical; conditions: time 3 day, read-out: Drug degradation; outline: as §3
[16] = Photostability of the compound at pH 8.6 assessed as compound degradation administered as solution irradiated with sun light and measured after 7 days by HPLC analysis; assay type: physicochemical; conditions: time 7 day, read-out: Drug degradation; outline: as §2
[17] = Cytotoxicity against human HepG2 cells assessed as cell growth inhibition incubated for 24 hrs by MTT assay; assay type: toxicity, cell-based
Outline: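 HepG2 human hepatoma cells were exposed to compound at concentrations up to 400 µM and viability was read by MTT. The result is given in µM.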

[18] = Photostability of the compound at pH 5.8 assessed as compound degradation administered as solution irradiated with sun light and measured after 7 days by HPLC analysis; assay type: physicochemical; conditions: time 7 day, read-out: Drug degradation; outline: as §2
[19] = Photostability of the compound at pH 4.1 assessed as compound degradation administered as solution irradiated with sun light and measured after 7 days by HPLC analysis; assay type: physicochemical; conditions: time 7 day, read-out: Drug degradation; outline: as §2
[20] = Dissociation constant, pKa of the compound by dip probe absorption spectroscopy; assay type: physicochemical

Sequence of Cytochrome P450 2C9 (P11712 whole entry): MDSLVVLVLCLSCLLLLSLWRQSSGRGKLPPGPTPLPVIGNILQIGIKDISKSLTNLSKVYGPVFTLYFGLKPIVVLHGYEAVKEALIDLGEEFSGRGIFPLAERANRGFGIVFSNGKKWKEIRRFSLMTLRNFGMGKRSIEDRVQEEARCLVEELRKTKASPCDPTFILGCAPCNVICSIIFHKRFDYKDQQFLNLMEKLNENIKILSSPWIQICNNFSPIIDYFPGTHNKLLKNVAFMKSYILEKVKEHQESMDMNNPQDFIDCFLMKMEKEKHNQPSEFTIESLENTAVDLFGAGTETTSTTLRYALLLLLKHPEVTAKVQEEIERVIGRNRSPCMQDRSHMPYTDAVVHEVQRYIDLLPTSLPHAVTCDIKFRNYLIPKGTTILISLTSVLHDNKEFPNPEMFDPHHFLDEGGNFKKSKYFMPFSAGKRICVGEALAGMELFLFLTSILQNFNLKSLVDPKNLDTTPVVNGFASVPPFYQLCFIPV
Sequence of Cytochrome P450 2C19 (P33261 whole entry): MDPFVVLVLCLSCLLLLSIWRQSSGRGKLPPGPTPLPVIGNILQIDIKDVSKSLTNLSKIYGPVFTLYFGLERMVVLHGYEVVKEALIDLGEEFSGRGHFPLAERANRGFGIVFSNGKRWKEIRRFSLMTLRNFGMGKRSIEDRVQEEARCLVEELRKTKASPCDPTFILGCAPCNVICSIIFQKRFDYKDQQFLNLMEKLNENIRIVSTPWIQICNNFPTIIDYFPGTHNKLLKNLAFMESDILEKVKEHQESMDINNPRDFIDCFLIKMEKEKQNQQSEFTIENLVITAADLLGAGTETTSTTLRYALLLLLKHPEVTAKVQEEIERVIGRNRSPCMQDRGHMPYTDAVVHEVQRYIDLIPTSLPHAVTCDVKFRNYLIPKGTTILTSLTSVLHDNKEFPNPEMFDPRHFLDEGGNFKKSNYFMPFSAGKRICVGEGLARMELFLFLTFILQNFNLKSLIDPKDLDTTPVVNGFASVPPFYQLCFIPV
Sequence of Cytochrome P450 2D6 (P10635 whole entry): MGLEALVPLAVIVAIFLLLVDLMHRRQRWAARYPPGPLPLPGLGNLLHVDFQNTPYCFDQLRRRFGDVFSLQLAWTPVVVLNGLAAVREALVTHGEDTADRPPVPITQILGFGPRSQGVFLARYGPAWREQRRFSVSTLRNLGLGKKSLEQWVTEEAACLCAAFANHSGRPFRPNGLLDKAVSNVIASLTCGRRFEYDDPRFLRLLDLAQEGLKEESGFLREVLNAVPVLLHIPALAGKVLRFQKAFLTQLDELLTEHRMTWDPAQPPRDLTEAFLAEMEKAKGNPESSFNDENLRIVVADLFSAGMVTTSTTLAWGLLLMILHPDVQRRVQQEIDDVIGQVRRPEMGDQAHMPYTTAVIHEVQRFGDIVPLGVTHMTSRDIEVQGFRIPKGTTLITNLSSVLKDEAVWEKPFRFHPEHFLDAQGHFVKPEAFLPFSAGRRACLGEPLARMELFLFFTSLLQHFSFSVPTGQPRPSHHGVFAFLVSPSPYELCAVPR
Sequence of Cytochrome P450 3A4 (P08684 whole entry): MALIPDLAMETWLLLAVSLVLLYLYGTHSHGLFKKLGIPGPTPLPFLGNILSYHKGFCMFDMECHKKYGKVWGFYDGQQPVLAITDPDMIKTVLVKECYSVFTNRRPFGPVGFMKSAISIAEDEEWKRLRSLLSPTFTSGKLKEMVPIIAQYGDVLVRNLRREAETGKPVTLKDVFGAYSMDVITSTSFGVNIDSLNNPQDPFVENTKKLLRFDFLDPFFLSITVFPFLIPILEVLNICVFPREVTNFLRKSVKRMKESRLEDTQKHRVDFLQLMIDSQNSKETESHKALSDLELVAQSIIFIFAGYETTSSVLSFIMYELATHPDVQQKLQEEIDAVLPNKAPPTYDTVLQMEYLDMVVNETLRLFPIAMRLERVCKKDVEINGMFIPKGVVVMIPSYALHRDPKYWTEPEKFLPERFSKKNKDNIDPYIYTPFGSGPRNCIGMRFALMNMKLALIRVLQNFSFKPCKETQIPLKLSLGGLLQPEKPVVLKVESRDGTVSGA

SMILES | solubility thermodynamic at 24 h [1] | logP [2] | logD [3] | logD [4] | Papp [5] | degraded at 24 h [6] | hepatic extraction ratio at 1 µM [7] | solubility thermodynamic at 24 h [8] | solubility thermodynamic at 24 h [9] | logP ([2]; read-out: logP) | logD ([4]; read-out: logD) | half-life [10] | IC50 (Cytochrome P450 2C8) | IC50 (Cytochrome P450 2C9) | IC50 (Cytochrome P450 3A4) | IC50 (Cytochrome P450 2D6) | IC50 (Cytochrome P450 2C19) | degraded at 168 h [12] | also measured
CN(C)C(=O)c1cccc2ccccc12 | > 50 µg/mL | 1.8 | 1.8 | 2.2 | 8.3 ×10⁻⁶ cm/s | < 0.5% | < 0.23 | > 47 µg/mL | > 43 µg/mL |  |  |  |  |  |  |  |  |  | 
CN(C)C(=O)c1cn(C)c2ccccc12 | > 51 µg/mL | 1.3 | 1.3 | 1.8 | 6.7 ×10⁻⁶ cm/s | < 0.5% | 0.55 | > 51 µg/mL | > 51 µg/mL |  |  |  |  |  |  |  |  |  | 
COC(=O)c1ccc2ccc(C(=O)N(C)C)c-2cc1 | 50 µg/mL (≈ 194 µM) |  | 2.1 |  | 7.4 ×10⁻⁶ cm/s |  |  | > 64 µg/mL | > 64 µg/mL | 2.1 | 2.3 | > 41.7 days |  |  |  |  |  |  | 
O=C(O)c1ccc2c(C(=O)c3ccccc3)cc(C(=O)c3ccccc3)c-2cc1 |  |  |  |  |  |  |  |  |  |  |  |  | 1.5 µM | 12 µM | > 50 µM | > 50 µM | > 50 µM |  | 
c1cc2ccc(CN3CCCCC3)ccc-2c1 |  |  | > 5.5 |  | 3.4 ×10⁻⁶ cm/s |  | 0.75 | > 56 µg/mL | 31 µg/mL (≈ 138 µM) | > 5.5 | 0.8 |  | > 50 µM | > 50 µM | > 50 µM | 17 µM | 2.3 µM | < 0.5% | degraded at 168 h [11]: 3.5%
CN(C)C(=O)Cc1ccc2cccc-2cc1 | > 45 µg/mL |  | 2.2 |  | 8.7 ×10⁻⁶ cm/s |  | 0.27 | > 44 µg/mL | > 43 µg/mL | 2.2 | 2.5 | > 41.7 days |  |  |  |  |  | < 0.5% | degraded at 72 h [13]: < 0.5%; degraded at 168 h [14]: 12%; degraded at 72 h [15]: 2%
CN(C)C(=O)c1ccc2cccccc1-2 | > 44 µg/mL | 1.6 | 1.6 | 2.1 | 7.6 ×10⁻⁶ cm/s | 100% | 0.67 | > 43 µg/mL | > 40 µg/mL |  |  | > 41.7 days | > 50 µM | > 50 µM | > 50 µM | > 50 µM | > 50 µM | < 0.5% | degraded at 72 h [13]: < 0.5%; degraded at 168 h [16]: 3%; degraded at 72 h [15]: < 0.5%; EC50 at 24 h [17]: > 400 µM
O=C(NCCO)c1ccc2ccc(C(=O)c3ccccc3)c-2cc1 | 6 µg/mL (≈ 18.8 µM) |  | 2.2 |  | 1.8 ×10⁻⁶ cm/s |  | < 0.23 | 14 µg/mL (≈ 43.8 µM) | 4 µg/mL (≈ 12.5 µM) | 2.2 | 2.3 |  | > 50 µM | > 50 µM | > 50 µM | > 50 µM | > 50 µM | < 0.5% | degraded at 168 h [18]: < 0.5%
O=C(O)c1ccc2ccc(C(=O)c3ccccc3)c-2cc1 |  |  |  |  |  |  |  |  |  |  |  | > 41.7 days | > 50 µM | > 50 µM | > 50 µM | > 50 µM | > 50 µM | < 0.5% | degraded at 168 h [19]: < 0.5%; pKa [20]: 3.2
COCC(=O)Nc1cc2cccccc-2c1 |  |  |  |  |  |  |  |  |  |  |  |  | > 50 µM | > 50 µM | > 50 µM | > 50 µM | 22 µM |  | EC50 at 24 h [17]: > 400 µM
